Sampled rows, rich in hits. Any-hit rate of the full collection: about 4.8%.
697 NFkB inh – lowers PMA/ionomycin-induced NF-kB signal in 697 B cells. hit rate 0.33% among 330,000. 697 B-cell NF-kB luciferase reporter, 16 h. inhibition, % at 4 µM; in the data active = inhibition above about 35%
HSF1 inh – HSF1 inhibition; NIH3T3-HGL HSE-luciferase, MG132-induced, luminescence 8 h; hits give low values; activity change, negative = inhibition, % at 7.5 µM (by protocol); hit rate 0.77% among 300,000; AID 2098;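 active = more than half of replicate wells show activity change below -50%, luminescence cut by over half; inconclusive = some wells, but at most half, below -50%; inactive = no replicate well below -50%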;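 also: luciferase reports HSF-1 transcriptional activity via heat shock element; 0% = median of DMSO wells and -100% = zero luminescence signal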
HSF1 activator – increases HSF-1 driven luciferase reporter signal. NIH3T3-HGL HSF-1 luciferase reporter, MG132, 8 h; 100% = twice DMSO control signal. activation, % at 9 µM. hit rate 1.7% among 300,000. AID 504408;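 active = mean replicate activation of at least 50% with a set share of replicates each reaching 50%; inconclusive = only one of those two conditions met; inactive = mean below 50% and too few replicates reaching it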;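 also: 0% = median of the neutral control wells and 100% = twice that signal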
GPR7 antag – human neuropeptides B/W receptor 1 antagonism; P48145; GPR7-expressing cells, fluorescence antagonist assay; inhibition, % at 4.4 µM; hit rate 1.1% among 290,000; in the data active = inhibition above about 16%, passing the limit was not always enough;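 also: cells stimulated with the agonist NPW; 0% = agonist with vehicle and 100% = vehicle without agonist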
Target sequence (P48145 whole entry, looked up): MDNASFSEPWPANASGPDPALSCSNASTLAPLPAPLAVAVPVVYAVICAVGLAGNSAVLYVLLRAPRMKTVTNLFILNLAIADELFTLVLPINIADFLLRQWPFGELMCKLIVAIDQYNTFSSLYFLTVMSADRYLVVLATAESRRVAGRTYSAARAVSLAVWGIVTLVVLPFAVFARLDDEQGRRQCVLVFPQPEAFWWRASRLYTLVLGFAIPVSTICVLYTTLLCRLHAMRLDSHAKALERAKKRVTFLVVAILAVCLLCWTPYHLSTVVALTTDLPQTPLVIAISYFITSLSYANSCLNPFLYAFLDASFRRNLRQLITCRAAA
Jurkat NFkB inh – lowers PMA/ionomycin-induced NF-kB signal in Jurkat cells | PMA/ionomycin-induced NF-kB luciferase reporter, luminescence | inhibition, % at 4 µM | hit rate 0.53% among 330,000; in the data active = inhibition above about 50%
T cruzi repl – T. cruzi replication inhibition; T. cruzi beta-gal in NIH3T3, luminescence, 90 h; inhibition, % (test concentration not listed); hit rate 1.4% among 300,000; AID 1885;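 active = mean inhibition across valid replicates above about 55%, limit read from the data; inconclusive = mean below that limit but half or more replicates reach it; inactive = mean below it, under half of replicates reach it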;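 also: signal also drops with host cell toxicity which is not excluded here; 0% = plate median of DMSO wells and 100% = zero luminescence signal; higher percent means less beta-gal luminescence so fewer parasites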
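Read-out: Parasite load inhibition, % | Test system: Mouse NIH/3T3 fibroblasts infected with β-gal-expressing T. cruzi Tulahuen C4 | Amount: 5,000 cells/well | Medium: DMEM, 2% fetal bovine serum | Signal: GalScreen β-gal luminescence, detergent lysis, 60 min | Timing: 3 h attach, ≥90 h co-culture | Also added: Tulahuen C4 trypomastigotes, 5000/well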
Jurkat NFkB conf – lowers PMA/ionomycin-induced NF-kB signal in Jurkat cells | shares compounds with Jurkat NFkB inh | Jurkat NF-kB luciferase, 16 h | inhibition, % at 4 µM | hit rate 27% among 2,700 | AID 435020;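 active = inhibition reaching about 45% at 4 µM in either replicate, limit read from the data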;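 also: plate controls were PMA/ionomycin stimulated DMSO wells for no effect and unstimulated DMSO wells for full effect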
Active calls of the source: *; ? = inconclusive; nt = no result given.

SMILES	697 NFkB inh	HSF1 inh	HSF1 activator	GPR7 antag	Jurkat NFkB inh	T cruzi repl	Jurkat NFkB conf
C=CS(=O)(=O)c1ccc(Oc2ccc(S(=O)(=O)C=C)cc2)cc1	3	-93*	-92	35*	78*	51	91*
O=C(OCc1ccccc1F)c1cc([N+](=O)[O-])ccc1N1CCOCC1	-20	6	4	nt	-20	9	nt
COC(=O)c1ccc(Nc2cc(C)nc(-c3ccccc3O)n2)cc1	15	0	12	3	-18	3	nt
COc1ccc(C(=O)OCC(=O)NCC2CCCO2)c(F)c1 (stereo not given)	-5	nt	nt	nt	4	nt	nt
COc1cc(/C=C/C(=O)c2ccc([N+](=O)[O-])o2)ccc1O	-44	24	27	nt	71*	?	47*
Cc1cc2oc(=O)cc(CN3CCOCC3)c2cc1Cl	-12	-3	-16	-3	9	-4	nt
COc1ccc(C(=O)c2ccc(N(C)C)cc2)c(OC)c1	-52	-2	-9	14	68*	-32	47*
Cc1c(C(=O)N/N=C/c2c(O)ccc3ccccc23)nnn1-c1nonc1N	20	-5	-9	-18	55*	27	76*
COc1ccc(-n2cc(-c3ccc(C)cc3)[n+]3c2SCC3)cc1	23	-4	-29	-5	60*	59*	56*
COc1ccc(N2C(=O)/C(=C\c3ccco3)N=C2SCC(=O)NC(C)(C)C)cc1Cl	-26	27	?	-1	8	-14	nt
Cc1ccc(C(NC(=O)Nc2ccccn2)C(Cl)(Cl)Cl)cc1F (stereo not given)	-36	2	13	-10	-1	17	nt
c1ccc(-c2cncn2-c2ccccc2)cc1	-18	-3	-3	nt	1	-18	nt
Nc1c(S(=O)(=O)c2ccccc2)c2nc3ccccc3nc2n1Cc1ccco1	8	9	13	-8	19	9	nt
COc1cc(/C=C2\CC(C(C)(C)C)C/C(=C\c3cc(OC)c(OC)c(OC)c3)C2=O)cc(OC)c1OC (stereo not given)	-222	41	53*	-20	90*	50	-14
O=C(NCc1ccco1)/C(=C\c1cccnc1)NC(=O)c1ccccc1F	-7	-5	-1	0	14	7	nt
CN(C)c1ccc2c(c1)OC(N)=C(C#N)C2c1cccc(F)c1 (stereo not given)	-101	-29	-43	14	77*	-2	55*
Cc1ccc(NS(=O)(=O)c2ccc3c(c2)n(C)c(=O)n3C)cc1C	-6	8	18	-12	7	1	nt
Cc1ccc(C(=O)COC(=O)COc2ccccc2[N+](=O)[O-])s1	2	nt	nt	nt	-9	nt	nt
COc1cccc(C(C(=O)NC(C)(C)C)N(C(=O)CCC(=O)Nc2cc(C)on2)C(C)(C)C)c1OC (stereo not given)	18	-3	8	4	-7	10	nt
O=C(O)c1ccc(Cl)c(S(=O)(=O)Nc2ccccc2Cc2ccccc2)c1	18	0	5	-4	3	9	nt
COc1ccc(OCC(=O)N2CCN(c3nnc(-c4ccc(C)cc4)c4ccccc34)CC2)cc1	-18	0	20	-7	29	3	nt
CCc1cc(-c2ccc3c(c2)COc2c4ccccc4nn2-3)on1	-100	-13	-7	nt	-165	10	-57
COc1ccc(/C=C2\CCCC3C2=NN(C(=O)CSc2ncn[nH]2)C3c2ccc(OC)cc2)cc1 (stereo not given)	6	-1	22	-14	61*	24	-27
FC(F)Oc1ccc(-c2c[n+]3c(n2-c2ccccc2)CCCCC3)cc1	-12	-2	-18	0	18	36	nt
COc1ccc(C(=S)N2CCN(c3cccc(Cl)c3)CC2)c(OC)c1	-38	nt	nt	28*	63*	-3	-5
SMILES	697 NFkB inh	HSF1 inh	HSF1 activator	GPR7 antag	Jurkat NFkB inh	T cruzi repl	Jurkat NFkB conf
COc1ccccc1N1CCN(c2ccnc3cc(Cl)ccc23)CC1	-41	-25	-25	14	68*	-41	25
COc1ccc(NC(=O)C(=O)NCC2CCCN2S(=O)(=O)c2cccs2)cc1 (stereo not given)	-4	-12	-16	nt	65*	7	54*
Cc1ccc(-c2noc(C3CCCN(C(=O)c4cccc([N+](=O)[O-])c4)C3)n2)o1 (stereo not given)	-17	23	29	4	-32	5	nt
NC1=NC[C@H](CC2CCCCC2)N1CCc1cc(C(F)(F)F)cc(C(F)(F)F)c1	4	-1	4	nt	5	30	nt
Cc1cc(O)c(-c2cc(C(=O)Nc3cccnc3)[nH]n2)cc1C	-41	33	64*	-15	-178	-12	-114
O=[N+]([O-])c1ccc(-c2nc(C(Cl)Cl)c3ccccc3n2)cc1	-102	65	115*	-11	97*	31	42
Cc1ccc(S(=O)(=O)N2CCOCC2)cc1C(=O)N1CC(C)OC(C)C1 (stereo not given)	2	2	2	nt	-8	-13	nt
Nc1nc(-c2ccccc2)nc2sc3c(c12)CCCC3	-244	39	85*	-7	-162	25	-156
O=C(NCCc1nc2ccccc2[nH]1)c1ccc(Cl)c([N+](=O)[O-])c1	20	19	?	-11	14	40	nt
Cc1ccc(C(=O)c2cc([N+](=O)[O-])ccc2N2CCOCC2)cc1C	-75	-8	-15	-2	66*	-51	51*
CN(C)C(CNC(=O)CSc1nc2sc3c(c2c(=O)n1C)CCCC3)c1ccccc1 (stereo not given)	-33	nt	nt	nt	-18	nt	nt
Clc1ccc2c(Cl)c(-c3nnc(-c4ccccc4)o3)sc2c1	nt	nt	nt	-9	nt	nt	nt
CCOC(=O)CSC1=C(C#N)C(c2ccc(C)s2)CC(=O)N1 (stereo not given)	5	-3	-23	11	57*	-43	49*
CSc1nnc(-c2sc3cc(C(F)(F)F)cnc3c2-c2ccccc2)n1C	-13	-1	-12	-4	56*	-2	17
c1ccc(-c2noc(-c3ccc4c(c3)OCO4)n2)nc1	8	-42	-48	4	68*	-4	69*
CC(C)Nc1ccc(C(CC(N)=O)NC(=O)Cc2ccc(Br)cc2)cc1[N+](=O)[O-] (stereo not given)	-40	-3	0	nt	84*	5	58*
O=C(NCc1ccco1)c1ccc(Cn2cc([N+](=O)[O-])cn2)o1	14	-1	-4	-6	8	-14	nt
Cc1cccn2cc(-c3ccc(F)cc3)nc12	-198	32	47	3	-167	-4	-93
Cc1onc(-c2ccccc2)c1CNC(=O)C1COc2ccccc2O1 (stereo not given)	6	0	6	-5	14	-4	nt
O=C(CCc1ccccc1)N=C1SC2CS(=O)(=O)CC2N1c1ccccc1F (stereo not given)	-13	-3	-12	2	5	9	nt
CSc1ccc(/C=C(\C#N)C(=O)NC2CCCCC2)cc1	-23	-29	-35	1	6	-4	nt
CCN1CCN(c2ccc(S(=O)(=O)N3CCOCC3)cc2NC(=O)C(C)Oc2ccc(F)cc2)CC1 (stereo not given)	-13	nt	nt	nt	1	nt	nt

Screening data deposited in PubChem BioAssay by several laboratories.
